Screens deposited in PubChem BioAssay by Johns Hopkins Ion Channel Center.
Sampled rows, rich in hits. Any-hit rate of the full collection: about 3.5%.
MrgX1 antagonist = antagonists of human MrgX1 receptor, primary screen, HEK293 cells, Fluo-4 calcium flux; 1.3% of 310,000 active; AID 588676, 2011; BAM8-22 antagonism; stronger effect = lower value; B-score at 10 µM; Mas-related G-protein coupled receptor member X1 (Homo sapiens), Q96LB2;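 active = calcium-response B-score plate-corrected more than 3 library SD below zero, starting fluorescence within 5 deviations, no agonist response on first addition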;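 also: peak minus trough fluorescence over baseline after final BAM8-22 challenge near maximal dose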
Target sequence (Q96LB2 whole entry, looked up): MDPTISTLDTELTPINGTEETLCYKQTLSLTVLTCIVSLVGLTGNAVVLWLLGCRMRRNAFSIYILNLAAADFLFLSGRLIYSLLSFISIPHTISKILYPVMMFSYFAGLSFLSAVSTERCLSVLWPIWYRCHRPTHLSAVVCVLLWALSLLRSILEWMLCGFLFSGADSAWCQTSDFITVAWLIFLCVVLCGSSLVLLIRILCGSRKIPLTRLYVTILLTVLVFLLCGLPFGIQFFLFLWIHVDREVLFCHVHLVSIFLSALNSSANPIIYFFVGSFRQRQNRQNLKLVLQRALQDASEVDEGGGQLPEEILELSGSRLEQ
RGS4 block = RGS4 inhibitors, primary screen, cell-based, HEK293 M3R inducible RGS4, calcium flux; Regulator of G-protein signaling 4 (Homo sapiens), P49798; Fluo-4 calcium flux; stronger effect = higher value; triggered by carbachol at its EC20; B-score at 10 µM; 0.45% of 310,000 active; AID 463165, 2010;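 active = B-score, a plate-corrected calcium signal, over three deviations above library mean, with baseline fluorescence within five deviations of library mean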;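 also: RGS4 expression induced by doxycycline in cells with stable M3 receptor; B-score is computed from the integrated fluorescence ratio over baseline after carbachol; higher B-score means a larger calcium signal and so more RGS4 inhibition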
Target sequence (P49798 whole entry, looked up): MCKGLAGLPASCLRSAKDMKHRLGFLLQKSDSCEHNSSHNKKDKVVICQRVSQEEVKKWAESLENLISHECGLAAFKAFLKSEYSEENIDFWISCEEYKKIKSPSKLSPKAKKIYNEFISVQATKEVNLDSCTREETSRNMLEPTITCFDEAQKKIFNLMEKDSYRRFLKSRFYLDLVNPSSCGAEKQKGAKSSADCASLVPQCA
MrgX1 agonist = agonists of human MrgX1 receptor, primary screen, HEK293 cells, Fluo-4 calcium flux; B-score at 10 µM; Mas-related G-protein coupled receptor member X1 (Homo sapiens), Q96LB2; Fluo-4 calcium fluorescence, agonist mode; stronger effect = higher value; AID 588627, 2011; 0.44% of 310,000 active;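 active = calcium response B-score plate-corrected fluorescence ratio at least 3 library SD, with starting fluorescence B-score inside 5 SD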
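Material – MrgX1-expressing HEK293 cells · Input – 15,000 cells seeded per well · Dosing – compound as first of three additions · Times – overnight seeding, then 1 h dark dye loading · Measured by – kinetic Fluo-4 NW fluorescence of intracellular calcium · Read-out – B-scored fluorescence response ratio · Benchmarks – positive and negative control wells on each plate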
MrgX1 allo act = positive allosteric modulators of MrgX1, primary screen, HEK293 cells, Fluo-4 calcium flux; Mas-related G-protein coupled receptor member X1 (Homo sapiens), Q96LB2; FDSS; stronger effect = higher value; 0.63% of 310,000 active; B-score at 10 µM;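 active = plate-corrected calcium response at least 3 library SD above typical, normal starting fluorescence, not activating the receptor alone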;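 also: compound read alongside a low EC10 to EC30 dose of BAM8-22 agonist; peak minus trough fluorescence over baseline measured at the second addition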
RGS4 pot = RGS4 potentiators or activators, primary screen, cell-based, HEK293 M3R inducible RGS4, calcium flux | 0.92% of 310,000 active | carbachol calcium flux Fluo4; stronger effect = lower value | B-score at 10 µM | AID 463111, 2010;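 active = B-score of the integrated calcium signal more than 4 SD below the library mean, with starting fluorescence not abnormally high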;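 also: negative B-score means reduced calcium response which marks RGS4 activation or potentiation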
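test system = HEK293 cells with stable M3R and inducible RGS4 | schedule = recording 10 s baseline at 1 Hz, 100 s post-agonist | technique = Fluo4-AM (2 µM) calcium-flux fluorescence, kinetic read | measure = Agonist-evoked peak-minus-minimum fluorescence over baseline, integrated ratio, B score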
MrgX1 PAM conf = MrgX1 positive allosteric modulators, duplicate retest, confirmation, HEK293 cells, Fluo-4 calcium flux. activation (ratio percentage), % at 10 µM. 13% of 1,200 active. shares compounds with MrgX1 allo act. Fluo-4 calcium fluorescence, FDSS;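 active = ratio at least 3 SD above the weak peptide control, stable starting fluorescence, no direct agonism earlier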;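 also: compound followed by low BAM8-22 agonist challenge near EC20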
HEK293 Ca flux = nonspecific calcium signal in parental HEK293, confirmation, counter-screen for MrgX1 antagonist project, parental HEK293 cells, Fluo-4 calcium flux | AID 624111, 2012 | fluorescence ratio F(max-min)/F0 at 10 µM | shares compounds with MrgX1 antagonist | 2% of 4,000 active | Fluo-4 calcium fluorescence, FDSS;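 active = duplicate-averaged calcium fluorescence ratio at least three times the standard deviation of buffer wells, a nonspecific response in parental cells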
HEK293 Ca counter = calcium response in parental HEK293 cells, primary screen, counter-screen for MrgX1 allosteric activator project, cell-based, Fluo-4 calcium flux, duplicate. fluorescence ratio F(max-min)/F0 at 10 µM. Fluo-4 fluorescence ratio; stronger effect = higher value. 0.4% of 4,000 active. shares compounds with MrgX1 antagonist;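 active = calcium fluorescence ratio, averaged over duplicates, at least 3 SD of the buffer-well ratio, meaning a nonspecific response in receptor-free cells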;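 also: untransfected parental HEK293 lacking MrgX1 used as counterscreen for MrgX1 allosteric activators; fluorescence change taken during the second addition on a kinetic imager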
HEK293 Ca cntr2 = calcium response in parental HEK293 cells, primary screen, counter-screen for MrgX1 agonist project, cell-based, Fluo-4 calcium flux, duplicate, agonist mode | shares compounds with MrgX1 antagonist | Fluo-4 calcium fluorescence (FDSS); stronger effect = higher value | fluorescence ratio F(max-min)/F0 at 10 µM | 8.7% of 4,000 active | AID 624115, 2012;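 active = calcium fluorescence ratio at least three times the spread of buffer wells, meaning a non-specific response in parental cells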
The depositor's hits bear a star; i = inactive; . = no result shown.

SMILES	MrgX1 antagonist	RGS4 block	MrgX1 agonist	MrgX1 allo act	RGS4 pot	MrgX1 PAM conf	HEK293 Ca flux	HEK293 Ca counter	HEK293 Ca cntr2
O=C(CCN1CCc2ccccc2C1)Nc1ccc2c(c1)OCO2	i	i	i	i	i	.	.	.	.
COC(=O)c1ccc(N2C(=O)CC(Sc3n[nH]c(C)n3)C2=O)cc1 (stereo not drawn)	i	i	i	7.8*	i	i	i	i	i
Cc1n[nH]c(C)c1S(=O)(=O)N1CCc2ccccc2C1	i	i	i	8.4*	i	i	i	i	i
Cc1ccccc1-n1ncc2c1CC(C)(C)CC2NC(=O)c1snnc1C (stereo not drawn)	i	i	i	10*	i	7.8%*	i	i	i
O=C(Nc1ccccc1)C1=C[C@@H](C2CC2)C[C@@H](OCCCCO)O1	i	i	i	i	i	.	.	.	.
CN(C)CCNC(=S)Nc1ccccc1Cl	i	i	i	i	i	.	.	.	.
O=C(CSc1nnc(Cc2ccc3c(c2)OCO3)n1C1CCCCC1)NC1CCCC1	i	i	i	i	i	.	.	.	.
C#CC(CC)(CC)NC(=S)Nc1cccc(C(C)=O)c1	i	i	i	8.3*	i	i	i	i	i
O=C(CS(=O)(=O)c1ccccc1)Nc1nc(-c2ccccc2)cs1	i	i	i	8.4*	i	i	i	i	i
O=C(COc1ccc(Br)cc1Cl)c1ccc[nH]1	i	i	i	9.7*	i	i	i	i	i
Cc1ccc(CNC(=O)CCSCCC(=O)NCc2ccc(C)cc2)cc1	i	i	i	i	i	.	.	.	.
CCCCn1nnnc1NCc1ccc(C)s1	i	i	i	i	i	.	.	.	.
COc1ccccc1CNC(=O)C(C)c1ccc([N+](=O)[O-])cc1 (stereo not drawn)	i	i	i	i	i	.	.	.	.
CS(=O)(=O)N(Cc1cc2ccccc2[nH]c1=O)C1CCCCC1	i	i	i	6.8*	i	i	i	i	i
CCOc1ccccc1N(CC(=O)NC1CCCCC1)S(=O)(=O)c1ccc(C)cc1	i	i	i	9.2*	i	i	i	i	i
O=C(NCCc1cnc[nH]1)c1ccc(-c2ccccc2)cc1	i	i	i	i	i	.	.	.	.
Cc1c(C(=O)c2ccccc2)oc2ccc3ccccc3c12	i	i	i	13*	i	i	i	48*	i
Cc1nnc(SCC(=O)c2cc(C)n(-c3ccc4c(c3)OCO4)c2C)s1	i	i	i	16*	i	i	i	i	i
CCOC(=O)c1c(NC(=O)C2=COCCO2)sc2c1CCN(C(=O)OC)C2	i	i	i	i	i	.	.	.	.
Cc1ccc(-c2cc(-c3n[nH]c(=S)n3C)c3ccccc3n2)cc1	i	i	i	11*	i	i	i	i	i
